Publication PMC3509950 (Journal of nuclear medicine : official publication, Society …, 2012)

Experiments:
[1] = Incorporation of infused FAA into brain lipids of unanesthetized mice; type: in vivo, C57BL/6J male mice
[2] = Plasma kinetics of FAA during 5-min intravenous infusion in unanesthetized mice; type: in vivo, C57BL/6J male mice; conditions: for plasma area under the curve: 5-min intravenous infusion, mice
In short: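 Male C57BL/6J mice, 2–3 mo, unanesthetized after 3 h recovery at 37°C. Test compound (0.3 or 1.6 nmol per mouse) in HEPES–fatty acid-free BSA (50 mg/mL, pH 7.4) was infused intravenously at variable rate for 5 min. Arterial plasma was sampled at 0–4.9 min, Folch-extracted, pentafluorobenzyl-derivatized, and analysed by NCI GC/MS against a 17:0 internal standard. AUC was derived by trapezoidal integration; n = 2–3.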

- FAA detected in brain UFA, triglyceride and cholesteryl ester fractions ([1]; end of 5-min infusion, mouse brain): < 0.01 nmol/g
- plasma area under the curve ([2]; high dose (1.6 nmol)): 0.236 ± 0.0189 µM·h
- plasma area under the curve ([2]; low dose (0.3 nmol)): 0.0297 ± 0.0217 µM·h
Structure (SMILES): O=C(O)CCC/C=C\C/C=C\C/C=C\C/C=C\CCCCCF [FAA, 20-Fluoroarachidonic Acid]
- FAA concentration within brain phospholipids (rank order) ([1]; both doses, end of 5-min infusion, Fig. 2A): highest in PtdIns and ChoGlp, followed by EtnGlp and PtdSer
- incorporation coefficient k*, high versus low infusion dose ([1]; brain lipids, 0.3 vs 1.6 nmol, Fig. 3): lower for the high-infusion dose than for the low-infusion dose
- FAA concentration in plasma over time ([2]; 0.3 or 1.6 nmol infused intravenously over 5 min, Fig. 1): increased over time in a dose-dependent manner
